Compound activity as filed in PubChem.
Compounds with a hit are over-represented: about 2% of the library has one in this group of screens.
MBD2 inh = inhibitors of MBD2 binding to methylated DNA, primary screen, biochemical, TR-FRET, DNA-binding domain, human; Methyl-CpG-binding domain protein 2 (Homo sapiens), Q9UBB5; MBD2 binding to methylated oligonucleotide; inhibition, % at 4.4 µM; 370,000 compounds, 0.31% hits; in the data active = inhibition above about 13%
ARFGAP1 inh = inhibitors of rat ARFGAP1 GAP activity, primary screen, biochemical, fluorescence polarization, GDP tracer | ADP-ribosylation factor GTPase-activating protein 1 (Rattus norvegicus), Q62848 | Arfgap1-stimulated ARF1 GTP hydrolysis, GDP FP detection | inhibition, % at 16.5 µM | 360,000 compounds, 0.26% hits | AID 651572, 2012;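 active = inhibition above a per-plate limit, mean inhibition of low control wells plus 3 SD, cut at about 25% in these data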;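 note: 0% = DMSO wells with enzyme and 100% = wells lacking Arfgap1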
Target sequence (Q62848 1-136 limits assumed): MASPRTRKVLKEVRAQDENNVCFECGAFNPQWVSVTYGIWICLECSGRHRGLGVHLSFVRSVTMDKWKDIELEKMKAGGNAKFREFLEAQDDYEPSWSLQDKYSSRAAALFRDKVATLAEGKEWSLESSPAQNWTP
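Assay system: purified rat His6-Arfgap1 residues 1-136 (GAP domain); Reagent: human Δ17 ARF1 bound to GTP; Dosing: 16.5 µM single point, 1.26% DMSO; Times: GTP hydrolysis reaction 2 h at 25 °C; Signal: FP, GDP Alexa 633 tracer displaced from anti-GDP antibody, 620/688 nm; Measure: % inhibition from polarization.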
UHRF1 MBD2 ctr = UHRF1 methylated DNA binding inhibitors, primary screen, counter-screen for MBD2 inhibitor project, biochemical, TR-FRET, human UHRF1, single concentration; inhibition, % at 4.4 µM; UHRF1 binding to methylated oligo; 370,000 compounds, 0.75% hits; E3 ubiquitin-protein ligase UHRF1 (Homo sapiens), Q96T88; in the data active = inhibition above about 21%;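 note: UHRF1 SRA domain binding a hemimethylated CpG hairpin DNA probe; 0% = median of test compound wells and 100% = reference inhibitor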
TCR-CD3 inh = inhibitors of human TCR-CD3 interaction, primary screen, biochemical, fluorescence, TAMRA-labeled TCR probe | inhibition, % at 9.4 µM | 360,000 compounds, 0.37% hits; in the data active = inhibition above about 19%;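 note: recombinant mutant TCR 2C K166C tagged with TAMRA read by polarization; 0% = receptor in buffer alone and 100% = receptor with positive control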
ASAP1 GAP inh = inhibitors of human ASAP1 ArfGAP activity, primary screen, biochemical, fluorescence polarization; AID 624377, 2012; ASAP1-stimulated ARF1 GTP hydrolysis, GDP FP detection; 360,000 compounds, 0.19% hits; inhibition, % at 16.5 µM; in the data active = inhibition above about 25%;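 note: 0% = vehicle with enzyme and substrate and 100% = no enzyme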
Target sequence (Q9ULH1 325-724 limits assumed): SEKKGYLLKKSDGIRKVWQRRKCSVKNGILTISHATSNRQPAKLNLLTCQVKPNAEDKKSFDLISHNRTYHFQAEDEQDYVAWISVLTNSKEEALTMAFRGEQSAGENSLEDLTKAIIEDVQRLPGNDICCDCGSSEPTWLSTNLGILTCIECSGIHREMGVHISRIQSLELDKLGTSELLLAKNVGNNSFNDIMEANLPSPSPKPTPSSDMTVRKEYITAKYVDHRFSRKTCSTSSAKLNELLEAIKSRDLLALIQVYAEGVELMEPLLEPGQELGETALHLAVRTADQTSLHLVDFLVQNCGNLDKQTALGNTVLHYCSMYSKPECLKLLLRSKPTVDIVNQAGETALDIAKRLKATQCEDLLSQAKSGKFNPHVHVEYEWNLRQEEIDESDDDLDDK
LEDGF integ inh = blockers of LEDGF/p75-dependent integrase strand transfer – biochemical, TR-FRET, high throughput, primary screen. inhibition, % at 3.7 µM. TR-FRET IN-LEDGF/p75 DNA integration, Eu/Cy5. 370,000 compounds, 0.64% hits;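 active = inhibition above the screen-wide mean plus 3 SD, cut at about 13% in these data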;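 note: signal is the Cy5 over europium emission ratio at 671 and 618 nm; 0% = plate median of compound wells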
IN multimer up = HIV-1 IN multimer formation enhancers, counter-screen for LEDGF/p75 integration inhibitor project, biochemical, TR-FRET. shares compounds with LEDGF integ inh. TR-FRET HIV-1 integrase multimerization. activation, % at 7.7 µM. 2,000 compounds, 17% hits. AID 1053131, 2014; in the data active = activation above about 8.9%
TRFRET interf = TR-FRET optical interference artefacts, confirmation, artefact control for LEDGF/p75-dependent integration inhibitor project, biochemical, HIV-1 IN multimerization; shares compounds with LEDGF integ inh; TR-FRET optical interference counterscreen; inhibition, % at 7.7 µM; 2,000 tested, under 10 active; AID 1053135, 2014;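 active = inhibition above the mean over all tested compounds plus 3 SD, which no compound reached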;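 note: 0% = integrase with antibodies and DMSO and 100% = antibodies without integrase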
LEDGF integ conf = inhibitors of HIV-1 IN-LEDGF/p75 DNA integration, confirmation, biochemical, TR-FRET; shares compounds with LEDGF integ inh; TR-FRET LEDGF/p75-dependent HIV-1 integration; inhibition, % at 3.7 µM; 2,000 compounds, 36% hits; AID 1053136, 2014; in the data active = inhibition above about 14%
* = called active by the depositor.

Screening Nc1scc2c(C(=O)N/N=C/c3ccc(Cl)cc3)nn(-c3ccccc3)c(=O)c12 returned MBD2 inh -3, ARFGAP1 inh 6, UHRF1 MBD2 ctr 7, TCR-CD3 inh 12, ASAP1 GAP inh -2, LEDGF integ inh 13*, IN multimer up 4, TRFRET interf -15 and LEDGF integ conf 11.
`CCN(C[C@H]1N[C@@](CC)(C(=O)OC)[C@H]2C(=O)N(Cc3ccccc3)C(=O)[C@@H]12)C(=O)Nc1ccc(C(F)(F)F)cc1` gave MBD2 inh 3, ARFGAP1 inh 11, UHRF1 MBD2 ctr 1, TCR-CD3 inh -1, ASAP1 GAP inh -14, LEDGF integ inh 66*, IN multimer up -2, TRFRET interf 10 and LEDGF integ conf -5.
Cc1ccc(S(=O)(=O)c2nc(-c3ccco3)oc2SC(C)C)cc1 was read as MBD2 inh -8, ARFGAP1 inh -7, UHRF1 MBD2 ctr 1, TCR-CD3 inh 4, ASAP1 GAP inh -11, LEDGF integ inh 16*, IN multimer up 3, TRFRET interf -14 and LEDGF integ conf 2.
For Cc1nc(C(=O)NCCCO)cc2c1[nH]c1ccccc12 the results were MBD2 inh 0, ARFGAP1 inh 2, UHRF1 MBD2 ctr 2, TCR-CD3 inh -1, ASAP1 GAP inh -5, LEDGF integ inh 27*, IN multimer up -2, TRFRET interf 6 and LEDGF integ conf -1.
Nc1cc(=O)[nH]c(SCC(=O)Nc2cccc([N+](=O)[O-])c2)n1 was read as MBD2 inh 2, ARFGAP1 inh 5, UHRF1 MBD2 ctr 1, TCR-CD3 inh -7, ASAP1 GAP inh 1, LEDGF integ inh 56*, IN multimer up 1, TRFRET interf -7 and LEDGF integ conf 1.
Screening Cc1onc(-c2c(Cl)cccc2Cl)c1C(=O)c1ccc(F)cc1 returned MBD2 inh 1, ARFGAP1 inh -4, UHRF1 MBD2 ctr 1, TCR-CD3 inh 2, ASAP1 GAP inh -9 and LEDGF integ inh 0.
Screening CC(C)(C)c1cc(=O)n(-c2ccccc2)[nH]1 returned MBD2 inh 9, ARFGAP1 inh 29*, UHRF1 MBD2 ctr 15, TCR-CD3 inh -3, ASAP1 GAP inh 4, LEDGF integ inh 22*, IN multimer up -2, TRFRET interf 7 and LEDGF integ conf 11.
For CCCC[n+]1ccn(C2=C([O-])c3ccccc3C(=O)/C2=N\S(=O)(=O)c2ccc(Br)cc2)c1 the results were MBD2 inh -3, ARFGAP1 inh 2, UHRF1 MBD2 ctr -2, TCR-CD3 inh 7, ASAP1 GAP inh 2 and LEDGF integ inh 3.
`COc1ccc(NS(=O)(=O)c2ccc3c(c2)[C@H]2C=CC[C@H]2[C@@H](c2ccc(C(=O)O)cc2)N3)cc1` gave MBD2 inh 5, ARFGAP1 inh -12, UHRF1 MBD2 ctr 20, TCR-CD3 inh 4, ASAP1 GAP inh 5, LEDGF integ inh 52*, IN multimer up 26*, TRFRET interf -94 and LEDGF integ conf 58*.
O=C(CSc1nc2ccccc2s1)NC(=O)NCc1ccco1 was read as MBD2 inh -1, ARFGAP1 inh -1, UHRF1 MBD2 ctr 4, TCR-CD3 inh -1, ASAP1 GAP inh -6 and LEDGF integ inh 2.
`COc1ccc([N+](=O)[O-])cc1NC(=O)C(C)c1ccccc1` (stereo not given) gave MBD2 inh 3, ARFGAP1 inh -7, UHRF1 MBD2 ctr -2, TCR-CD3 inh 0, ASAP1 GAP inh 12 and LEDGF integ inh -1.
For COc1ccc(OC)c(S(=O)(=O)Nc2ccc(O)c3ccccc23)c1 the results were MBD2 inh -2, ARFGAP1 inh 5, UHRF1 MBD2 ctr -2, TCR-CD3 inh -4, ASAP1 GAP inh 4, LEDGF integ inh 23*, IN multimer up 0, TRFRET interf 2 and LEDGF integ conf -1.
`CC1CCN(c2ccc(C(=O)O)cc2NS(=O)(=O)c2ccccc2)CC1` gave MBD2 inh 2, UHRF1 MBD2 ctr 1 and LEDGF integ inh -1.
CCOC(=O)C1(CCOc2ccccc2)CCN(Cc2ccc(CO)o2)CC1 was read as MBD2 inh 6, ARFGAP1 inh -6, UHRF1 MBD2 ctr 1, TCR-CD3 inh 0, ASAP1 GAP inh 2, LEDGF integ inh 18*, IN multimer up 0, TRFRET interf -2 and LEDGF integ conf 1.
`CC1C/C(=C/c2cccs2)C(=O)/C(=C/c2cccs2)C1` (stereo not given) gave MBD2 inh 2, ARFGAP1 inh -4, UHRF1 MBD2 ctr 28*, TCR-CD3 inh -6, ASAP1 GAP inh 4, LEDGF integ inh 29*, IN multimer up 0, TRFRET interf 2 and LEDGF integ conf 5.
Screening COc1ccc(CCNC(=O)c2ccc(Cl)nc2)cc1 returned MBD2 inh 4, ARFGAP1 inh 2, UHRF1 MBD2 ctr 1, TCR-CD3 inh 0, ASAP1 GAP inh 6 and LEDGF integ inh 2.
CCOC(=O)CCCCC(=O)c1[nH]c(=O)[nH]c1CSc1nnc2c3ccccc3n(C(C)C)c2n1 was read as MBD2 inh -6, ARFGAP1 inh 3, UHRF1 MBD2 ctr 2, TCR-CD3 inh 11, ASAP1 GAP inh -2, LEDGF integ inh 28*, IN multimer up 0, TRFRET interf -2 and LEDGF integ conf 11.
Screening CCn1nc(C(=O)NNC(=O)c2ccc(OC(F)F)cc2)c2ccccc2c1=O returned MBD2 inh 3, ARFGAP1 inh 8, UHRF1 MBD2 ctr -1, TCR-CD3 inh -7, ASAP1 GAP inh 2 and LEDGF integ inh -8.
